In ChEMBL document CHEMBL1131301, “Tyrosine kinase inhibitors. 14. Structure-activity relationships for methylamino-substituted derivatives of 4-[(3-bromophenyl)amino]-6-(methylamino)-pyrido[3,4-d]pyrimidine (PD 158780), a potent and specific inhibitor of the tyrosine kinase activity of receptors for the EGF family of growth factors” (J Med Chem, 1998):
In brackets after ≈: the same amount, converted by molar mass.

Tests used:
[1] = test system: Mus musculus; experiment: Net reduction in EGFR tumor burden between the first and last treatments in mice at 200 mg/kg peroral dose, days 1-15 administration; type: functional; conditions: route oral
Summary of the method: (§1)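 NCr nu/nu nude mice (18-22 g) were randomized and implanted sc with A431 epidermoid, human-EGFR-transfected NIH 3T3 fibroblast, or MCF-7 breast tumor fragments in the right axilla on day 0. Dosing was ip or oral, by average cage weight, with 6 mice per dose group. Log net cell kill is the net reduction in tumor burden between the first and last treatments.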

[2] = Aqueous solubility ([…] degree C); type: physicochemical
[3] = target: Insulin receptor (Homo sapiens, UniProt P06213); experiment: Inhibition of insulin receptor(IR)
[4] = target: T1, Epidermal growth factor receptor (Homo sapiens, UniProt P00533); experiment: Inhibition of autophosphorylation of epidermal growth factor receptor in A431 cells in culture
[5] = test system: A-431; experiment: Weight change in A431 tumor bearing mice at 25 mg/kg ip dose, days 7-21 administration; type: functional; conditions: route intraperitoneal
[6] = Inhibition of Platelet-derived growth factor receptor (PDGFR)
[7] = test system: Mus musculus; experiment: Difference in days for treated (T) and control (C) EGFR tumor fragments to reach 750 mg in mice at 200 mg/kg peroral dose, administration days 1-15; type: functional; conditions: route oral
[8] = target: T1, Epidermal growth factor receptor; experiment: Inhibition of EGF-dependent autophosphorylation of EGF-R in A431 cells
[9] = test system: Mus musculus; experiment: Weight change of EGFR tumor bearing mice at 25 mg/kg ip dose, days 1-15 administration; conditions: route intraperitoneal
[10] = test system: Mus musculus; experiment: Difference in days for treated (T) and control (C) EGFR tumor fragments to reach 750 mg in mice at 25 mg/kg ip dose, administration days 1-15; type: functional; conditions: route intraperitoneal
[11] = test system: A-431; experiment: Ratio of treated and control A431 median tumor mass*100% in mice at 25 mg/kg peroral dose, days 7-21 administration; type: functional; conditions: route intraperitoneal, in the assay text read “intraperitoneal” for “peroral”
Summary of the method: (§2)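 Nude mice (NCr nu/nu, 18-22 g) were randomized and implanted sc with tumor fragments in the right axilla on day 0. Tumor lines were A431 epidermoid, NIH 3T3 fibroblasts transfected with human EGFR, and MCF-7 breast. Dosing was ip or oral, by average cage weight, with 6 mice/dose group. Vehicle was 6% dimethylacetamide/94% 50 mM sodium lactate pH 4.0 (suspension), or isethionate salt in water.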

[12] = test system: A-431; experiment: Difference in days for treated (T) and control (C) A431 tumor fragments to reach 750 mg in mice at 25 mg/kg intraperitoneal dose, administration days 7-21
[13] = target: Proto-oncogene tyrosine-protein kinase Src (Homo sapiens, UniProt P12931); experiment: Inhibition of c-Src tyrosine kinase
[14] = target: T1, Epidermal growth factor receptor; experiment: (§3) Inhibition of tyrosine/glutamic acid copolymer phosphorylation by epidermal growth factor receptor prepared of human A431
[15] = target: Receptor tyrosine-protein kinase erbB-2 (Homo sapiens, UniProt P04626); experiment: Inhibition of heregulin-dependent autophosphorylation of ErbB2 receptor in MDA-MB-453 cells; type: functional, cell-based
[16] = test system: A-431; experiment: Net reduction in A431 tumor burden between the first and last treatments in mice at 25 mg/kg ip dose, days 7-21 administration; type: functional; conditions: route intraperitoneal; summary of the method: as §1
[17] = test system: Mus musculus; experiment: Ratio of treated and control EGFR median tumor mass*100% in mice at 25 mg/kg ip dose, days 1-15 administration; type: functional; conditions: route intraperitoneal; summary of the method: as §2
[18] = target: T1, Epidermal growth factor receptor; experiment: as §3; remark: listed apart in the source
[19] = target: Fibroblast growth factor receptor (Homo sapiens, UniProt P22607+P11362+P22455+P21802); experiment: Inhibition of fibroblast growth factor receptor(FGFR); type: protein assay
[20] = test system: Mus musculus; experiment: Net reduction in EGFR tumor burden between the first and last treatments in mice at 25 mg/kg ip dose, days 1-15 administration; type: functional; conditions: route intraperitoneal; summary of the method: as §1
[21] = test system: Mus musculus; experiment: Weight change of EGFR tumor bearing mice at 200 mg/kg peroral dose, days 1-15 administration; type: functional, organism-based; design: dose 200 mg/kg
[22] = test system: Mus musculus; experiment: Ratio of treated and control EGFR median tumor mass*100% in mice at 200 mg/kg peroral dose, days 1-15 administration; type: functional; conditions: route oral; summary of the method: as §2
[23] = test system: MCF7; experiment: Ratio of treated and control MCF-7 median tumor mass*100% in mice at 25 mg/kg ip dose, days 1-15 administration; type: functional; conditions: route intraperitoneal; summary of the method: as §2
[24] = test system: A-431; experiment: Net reduction in A431 tumor burden between the first and last treatments in mice at 12 mg/kg ip dose, days 7-21 administration; type: functional; conditions: route intraperitoneal; summary of the method: as §1
[25] = test system: MCF7; experiment: Difference in days for treated (T) and control (C) MCF-7 tumor fragments to reach 750 mg in mice at 25 mg/kg ip dose, administration days 1-15; type: functional; conditions: route intraperitoneal
[26] = test system: Mus musculus; experiment: Net reduction in EGFR tumor burden between the first and last treatments in mice at 400 mg/kg peroral dose, days 1-15 administration; type: functional; conditions: route oral; summary of the method: as §1
[27] = test system: A-431; experiment: WWeight change in A431 tumor bearing mice at 25 mg/kg ip dose, days 13-26 administration; type: functional; conditions: route intraperitoneal
[28] = test system: Mus musculus; experiment: Weight change of EGFR tumor bearing mice at 400 mg/kg peroral dose, days 1-15 administration; type: functional; conditions: route oral
[29] = test system: A-431; experiment: Ratio of treated and control A431 median tumor mass*100% in mice at 12 mg/kg peroral dose, days 7-21 administration; type: functional; conditions: route intraperitoneal, in the assay text read “intraperitoneal” for “peroral”; summary of the method: as §2
[30] = target: T1, Epidermal growth factor receptor; experiment: Inhibit of phosphorylation of a tyrosine/glutamic acid copolymer by epidermal growth factor receptor prepared from human A431 carcinoma cell vesicles by immunoaffinity chromatography.
[31] = test system: SK-OV-3; experiment: Difference in days for treated (T) and control (C) SKOV-3 tumor fragments to reach 750 mg in mice at 25 mg/kg ip dose, administration days 10-14,17-21,24-28; type: functional; conditions: route intraperitoneal
[32] = test system: Mus musculus; experiment: Ratio of treated and control EGFR median tumor mass*100% in mice at 400 mg/kg peroral dose, days 1-15 administration; type: functional; conditions: route oral; summary of the method: as §2
[33] = test system: A-431; experiment: Difference in days for treated (T) and control (C) A431 tumor fragments to reach 750 mg in mice at 12 mg/kg peroral dose, administration days 7-21; type: functional; conditions: route intraperitoneal, in the assay text read “intraperitoneal” for “peroral”; summary of the method: as §2
[34] = test system: SK-OV-3; experiment: Weight change in SKOV-3 tumor bearing mice at 25 mg/kg ip dose, days 10-14,17-21,24-28 administration; type: functional; conditions: route intraperitoneal
[35] = test system: A-431; experiment: Net reduction in A431 tumor burden between the first and last treatments in mice at 25 mg/kg ip dose, administration days 13-26; type: functional; conditions: route intraperitoneal; summary of the method: as §1
[36] = test system: A-431; experiment: Difference in days for treated (T) and control (C) A431 tumor fragments to reach 750 mg in mice at 25 mg/kg peroral dose, administration days 7-21; type: functional; conditions: route oral
[37] = test system: MCF7; experiment: Net reduction in MCF-7 tumor burden between the first and last treatments in mice at 25 mg/kg ip dose, days 1-15 administration; type: functional; conditions: route intraperitoneal; summary of the method: as §1
[38] = test system: SK-OV-3; experiment: Ratio of treated and control SKOV-3 median tumor mass*100% in mice at 25 mg/kg ip dose, days 10-14,17-21,24-28 administration; type: functional; conditions: route intraperitoneal
[39] = test system: MCF7; experiment: Weight change in MCF-7 tumor bearing mice at 25 mg/kg ip dose, days 1-15 administration; type: functional
[40] = test system: A-431; experiment: Weight change in A431 tumor bearing mice at 12 mg/kg ip dose, days 7-21 administration; type: functional; conditions: route intraperitoneal
[41] = test system: Mus musculus; experiment: Difference in days for treated (T) and control (C) EGFR tumor fragments to reach 750 mg in mice at 400 mg/kg peroral dose, administration days 1-15; type: functional; conditions: route oral
[42] = test system: Mus musculus; experiment: Weight change of EGFR tumor bearing mice at 25 mg/kg ip dose, days 1-15 administration; type: functional; conditions: route intraperitoneal
[43] = test system: A-431; experiment: Ratio of treated and control A431 median tumor mass*100% in mice at 25 mg/kg peroral dose, days 13-26 administration; type: functional, Mus musculus; conditions: route intraperitoneal, in the assay text read “intraperitoneal” for “peroral”; summary of the method: as §2

T1 sequence (P00533 whole entry): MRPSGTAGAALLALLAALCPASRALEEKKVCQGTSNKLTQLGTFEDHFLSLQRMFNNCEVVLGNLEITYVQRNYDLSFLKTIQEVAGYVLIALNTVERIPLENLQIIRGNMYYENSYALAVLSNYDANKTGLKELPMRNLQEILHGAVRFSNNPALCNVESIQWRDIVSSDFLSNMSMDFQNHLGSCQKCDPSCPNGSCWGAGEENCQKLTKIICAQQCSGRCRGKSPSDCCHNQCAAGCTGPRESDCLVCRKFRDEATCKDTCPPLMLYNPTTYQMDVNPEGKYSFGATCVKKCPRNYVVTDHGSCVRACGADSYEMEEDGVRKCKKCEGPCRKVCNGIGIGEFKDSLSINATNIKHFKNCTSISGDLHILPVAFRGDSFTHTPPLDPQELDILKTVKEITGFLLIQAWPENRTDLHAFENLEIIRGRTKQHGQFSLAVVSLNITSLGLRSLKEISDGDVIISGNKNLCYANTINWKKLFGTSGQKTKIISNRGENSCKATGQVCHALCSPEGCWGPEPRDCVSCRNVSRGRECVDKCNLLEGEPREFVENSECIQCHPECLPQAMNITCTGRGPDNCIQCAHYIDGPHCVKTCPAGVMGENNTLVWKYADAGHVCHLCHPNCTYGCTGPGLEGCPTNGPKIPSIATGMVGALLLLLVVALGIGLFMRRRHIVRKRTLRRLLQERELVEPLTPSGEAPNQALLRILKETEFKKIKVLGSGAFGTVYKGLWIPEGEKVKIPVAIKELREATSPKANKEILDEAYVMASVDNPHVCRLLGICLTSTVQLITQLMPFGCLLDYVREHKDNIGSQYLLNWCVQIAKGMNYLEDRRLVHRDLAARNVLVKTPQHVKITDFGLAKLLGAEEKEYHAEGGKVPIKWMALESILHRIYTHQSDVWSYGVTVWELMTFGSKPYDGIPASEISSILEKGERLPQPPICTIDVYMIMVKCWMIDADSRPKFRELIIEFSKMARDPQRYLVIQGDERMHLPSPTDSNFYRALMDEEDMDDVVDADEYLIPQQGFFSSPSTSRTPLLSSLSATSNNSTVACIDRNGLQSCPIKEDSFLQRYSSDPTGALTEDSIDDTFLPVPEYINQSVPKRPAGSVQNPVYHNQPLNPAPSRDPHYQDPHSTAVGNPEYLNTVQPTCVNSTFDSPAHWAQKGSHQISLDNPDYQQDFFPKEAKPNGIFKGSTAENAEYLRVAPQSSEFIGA
Sequence of Receptor tyrosine-protein kinase erbB-2 (P04626 whole entry): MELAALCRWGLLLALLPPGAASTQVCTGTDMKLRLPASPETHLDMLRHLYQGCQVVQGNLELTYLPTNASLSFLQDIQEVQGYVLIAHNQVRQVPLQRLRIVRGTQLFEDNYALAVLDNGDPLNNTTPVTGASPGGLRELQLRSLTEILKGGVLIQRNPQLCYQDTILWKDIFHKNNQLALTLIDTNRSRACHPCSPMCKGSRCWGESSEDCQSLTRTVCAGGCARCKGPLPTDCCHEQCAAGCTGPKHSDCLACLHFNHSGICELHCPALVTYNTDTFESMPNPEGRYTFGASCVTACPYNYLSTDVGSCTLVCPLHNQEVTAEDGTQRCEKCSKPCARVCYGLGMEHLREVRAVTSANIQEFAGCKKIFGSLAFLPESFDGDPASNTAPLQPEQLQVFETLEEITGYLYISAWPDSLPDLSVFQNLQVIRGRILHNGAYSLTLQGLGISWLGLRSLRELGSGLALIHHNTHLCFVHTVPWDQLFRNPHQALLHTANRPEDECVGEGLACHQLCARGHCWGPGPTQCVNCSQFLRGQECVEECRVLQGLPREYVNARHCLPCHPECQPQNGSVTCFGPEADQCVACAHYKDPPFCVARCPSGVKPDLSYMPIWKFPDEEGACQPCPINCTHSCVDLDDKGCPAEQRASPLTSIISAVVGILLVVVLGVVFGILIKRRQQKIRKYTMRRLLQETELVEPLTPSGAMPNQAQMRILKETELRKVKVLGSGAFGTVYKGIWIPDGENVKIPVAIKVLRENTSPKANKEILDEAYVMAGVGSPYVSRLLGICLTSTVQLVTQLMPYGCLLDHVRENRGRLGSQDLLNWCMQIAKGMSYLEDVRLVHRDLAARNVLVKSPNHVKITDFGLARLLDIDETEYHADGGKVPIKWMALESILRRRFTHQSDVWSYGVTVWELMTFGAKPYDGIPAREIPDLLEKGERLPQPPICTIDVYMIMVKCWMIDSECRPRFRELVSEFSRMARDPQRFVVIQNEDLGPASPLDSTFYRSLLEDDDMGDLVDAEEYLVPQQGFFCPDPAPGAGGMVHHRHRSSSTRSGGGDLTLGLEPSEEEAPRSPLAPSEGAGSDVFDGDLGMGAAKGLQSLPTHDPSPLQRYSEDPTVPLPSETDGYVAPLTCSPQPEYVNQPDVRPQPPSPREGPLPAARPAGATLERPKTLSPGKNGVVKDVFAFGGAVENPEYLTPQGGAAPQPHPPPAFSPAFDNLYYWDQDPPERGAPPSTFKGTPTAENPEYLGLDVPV
Sequence of Proto-oncogene tyrosine-protein kinase Src (P12931 2-536 limits assumed): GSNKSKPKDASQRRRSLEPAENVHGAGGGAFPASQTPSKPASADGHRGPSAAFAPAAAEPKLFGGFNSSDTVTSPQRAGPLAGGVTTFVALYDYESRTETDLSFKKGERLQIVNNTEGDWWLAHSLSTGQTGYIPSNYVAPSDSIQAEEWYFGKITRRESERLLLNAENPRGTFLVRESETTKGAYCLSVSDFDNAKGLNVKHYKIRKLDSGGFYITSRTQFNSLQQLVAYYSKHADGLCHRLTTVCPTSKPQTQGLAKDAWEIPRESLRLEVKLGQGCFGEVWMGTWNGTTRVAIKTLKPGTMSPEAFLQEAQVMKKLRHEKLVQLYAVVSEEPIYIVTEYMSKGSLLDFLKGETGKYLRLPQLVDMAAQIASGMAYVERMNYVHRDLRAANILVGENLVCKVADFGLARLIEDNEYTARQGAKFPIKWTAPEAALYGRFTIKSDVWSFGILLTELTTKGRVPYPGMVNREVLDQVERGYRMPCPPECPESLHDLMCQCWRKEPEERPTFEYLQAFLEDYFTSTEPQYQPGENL
Sequence of Insulin receptor (P06213 28-758 limits assumed): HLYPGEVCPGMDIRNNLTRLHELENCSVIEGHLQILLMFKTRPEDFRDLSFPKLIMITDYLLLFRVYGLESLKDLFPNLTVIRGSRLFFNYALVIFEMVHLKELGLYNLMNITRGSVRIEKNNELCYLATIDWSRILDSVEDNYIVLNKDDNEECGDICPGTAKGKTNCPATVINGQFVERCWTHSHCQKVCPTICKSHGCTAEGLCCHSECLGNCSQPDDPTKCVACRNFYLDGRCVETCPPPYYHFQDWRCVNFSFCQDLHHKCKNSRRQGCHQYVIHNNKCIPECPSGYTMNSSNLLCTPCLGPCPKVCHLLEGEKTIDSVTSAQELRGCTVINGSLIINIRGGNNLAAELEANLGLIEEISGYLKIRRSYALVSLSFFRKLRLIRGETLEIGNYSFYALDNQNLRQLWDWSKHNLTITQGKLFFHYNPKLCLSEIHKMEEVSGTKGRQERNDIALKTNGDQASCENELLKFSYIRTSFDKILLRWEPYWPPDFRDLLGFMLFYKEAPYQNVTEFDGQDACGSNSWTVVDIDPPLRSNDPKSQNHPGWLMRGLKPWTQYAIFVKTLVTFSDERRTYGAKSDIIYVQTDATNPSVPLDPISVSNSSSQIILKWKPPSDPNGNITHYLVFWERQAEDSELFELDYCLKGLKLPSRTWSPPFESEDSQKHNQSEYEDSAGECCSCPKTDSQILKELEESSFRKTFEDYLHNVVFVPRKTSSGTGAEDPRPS
Sequence of Insulin receptor (P06213 763-1382 limits assumed): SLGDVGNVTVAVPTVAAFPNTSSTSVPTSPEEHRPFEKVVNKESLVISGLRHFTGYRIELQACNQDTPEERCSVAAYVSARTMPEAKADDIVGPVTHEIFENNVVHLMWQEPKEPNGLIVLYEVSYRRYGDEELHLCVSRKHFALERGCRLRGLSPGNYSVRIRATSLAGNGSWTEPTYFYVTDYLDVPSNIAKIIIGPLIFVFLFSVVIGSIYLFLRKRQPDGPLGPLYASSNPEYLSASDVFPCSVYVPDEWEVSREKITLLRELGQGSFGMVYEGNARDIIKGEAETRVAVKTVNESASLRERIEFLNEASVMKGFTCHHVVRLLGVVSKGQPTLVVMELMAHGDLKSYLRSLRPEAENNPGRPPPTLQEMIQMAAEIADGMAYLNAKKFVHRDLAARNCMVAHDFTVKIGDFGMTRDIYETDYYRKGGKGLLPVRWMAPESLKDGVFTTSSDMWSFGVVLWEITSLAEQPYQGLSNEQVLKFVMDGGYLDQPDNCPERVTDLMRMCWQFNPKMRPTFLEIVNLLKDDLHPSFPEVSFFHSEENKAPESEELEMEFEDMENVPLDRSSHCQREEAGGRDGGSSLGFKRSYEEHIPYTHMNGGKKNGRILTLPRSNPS

Q: Which Net cell kill [1] does the source give for `CN(C)CCNc1cc2c(Nc3cccc(Br)c3)ncnc2cn1` here?
A: -1.3 log10

Q: What about the S ([2]; buffer) of the same molecule?
A: > 48 mM

Q: What about the IC50 [3] of the same molecule?
A: > 50000 nM

Q: And the IC50 [4]?
A: 43 nM

Q: And the Weight change [5]?
A: -1.4 g

Q: And the IC50 [6]?
A: > 50000 nM

Q: And the T-C [7]?
A: 1.1 days

Q: And the IC50 [8]?
A: 43 nM

Q: What about the Weight change [9] of the same molecule?
A: -1.1 g

Q: And the T-C [10]?
A: 3.3 days

Q: What about the T/C [11] of the same molecule?
A: 66%

Q: And the T-C [12]?
A: 4.7 days

Q: What about the IC50 [13] of the same molecule?
A: > 50000 nM

Q: What about the IC50 [14] of the same molecule?
A: 1.1 nM

Q: And the IC50 [15]?
A: 379 nM

Q: And the Net cell kill [16]?
A: -0.5 log10

Q: What about the T/C [17] of the same molecule?
A: 43%

Q: And the IC50 [18]?
A: 1.1 nM

Q: What about the IC50 [19] of the same molecule?
A: > 50000 nM

Q: And the Net cell kill [20]?
A: -1 log10

Q: What about the Weight change [21] of the same molecule?
A: Weight gain

Q: What about the T/C [22] of the same molecule?
A: 47%

Q: With `Brc1cccc(Nc2ncnc3cnc(NCCN4CCOCC4)cc23)c1` as the molecule, how does the T/C [23] read?
A: 34%

Q: And the Net cell kill [24]?
A: -0.7 log10

Q: What about the T-C [25] of the same molecule?
A: 11.7 days

Q: What about the solubility ([2]; water, read-out: S) of the same molecule?
A: 10 mM (≈ 4290 µg/mL)

Q: And the IC50 [3]?
A: > 50000 nM

Q: And the Net cell kill [26]?
A: -1.1 log10

Q: And the IC50 [4]?
A: 7.9 nM

Q: What about the IC50 [6] of the same molecule?
A: > 50000 nM

Q: And the Weight change [27]?
A: -1.1 g

Q: And the Weight change [28]?
A: -2 g

Q: And the T/C [29]?
A: 93%

Q: And the IC50 [30]?
A: 0.65 nM

Q: And the T-C [31]?
A: 0 days

Q: What about the IC50 [8] of the same molecule?
A: 7.9 nM

Q: And the T/C [32]?
A: 15%

Q: What about the T-C [33] of the same molecule?
A: 1.9 days

Q: What about the T-C [10] of the same molecule?
A: 1.2 days

Q: And the Weight change [34]?
A: -2.1 g

Q: And the Net cell kill [35]?
A: -0.3 log10

Q: And the IC50 [13]?
A: > 50000 nM

Q: What about the IC50 [14] of the same molecule?
A: 0.7 nM

Q: And the IC50 [15]?
A: 219 nM

Q: What about the T-C [36] of the same molecule?
A: 2.1 days

Q: What about the Net cell kill [37] of the same molecule?
A: -0.1 log10

Q: What about the T/C [38] of the same molecule?
A: 100%

Q: What about the T/C [17] of the same molecule?
A: 77%

Q: What about the IC50 [19] of the same molecule?
A: > 50000 nM

Q: And the Weight change [39]?
A: Weight gain

Q: And the Net cell kill [20]?
A: -1.2 log10

Q: And the Weight change [40]?
A: -0.2 g

Q: What about the T-C [41] of the same molecule?
A: 2.8 days

Q: What about the Weight change [42] of the same molecule?
A: -1.3 g

Q: And the T/C [43]?
A: 98%
